Data taken from ChEMBL document CHEMBL4665801, “Pyrazole-Based Lactate Dehydrogenase Inhibitors with Optimized Cell Activity and Pharmacokinetic Properties” (J Med Chem, 2020).
Active and inactive are the calls of the source.

Assays:
MIA PaCa-2 = experiment: Cytotoxicity against human MIA PaCa-2 cells assessed as reduction in cell viability after 48 hrs by CellTiter-Glo assay; format: functional, cell-based; settings: MIA PaCa-2, 48 h
Mus musculus [1] = experiment: In vivo inhibition of LDH in human A673 cells xenografted athymic nude CrTac:NCr-Foxn1nu mouse assessed as reduction in tumor LDH activity at 50 mg/kg, iv after 1 hr by NADH-based UV-VIS spectrometric method relative to control; format: functional, organism-based
How it was run: (§1)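 Female athymic nude mice carried SQ A673 flank xenografts (2 million cells) and received a single IV dose of 50 mg/kg in PBS-based vehicle. Four mice per time point were sacrificed at 1, 3, 6 and 24 h. Frozen tumor (10–50 mg) was pulverized and lysed in PBS pH 7.4 with 0.1% Triton X-100 on ice for 1 h. Cleared lysate (10–20 μg) was assayed with 10 mM pyruvate and 0.3 mM final NADH, reading NADH oxidation at 340 nm at 37 °C.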

[2] = target: L-lactate dehydrogenase B chain (Homo sapiens) (UniProt P07195); experiment: Inhibition of recombinant human LDHB using sodium pyruvate as substrate preincubated for 5 mins followed by diaphorase/resazurin addition and measured after 20 mins by fluorescence based assay
Sequence of L-lactate dehydrogenase B chain (Homo sapiens) (P07195 2-334 limits assumed): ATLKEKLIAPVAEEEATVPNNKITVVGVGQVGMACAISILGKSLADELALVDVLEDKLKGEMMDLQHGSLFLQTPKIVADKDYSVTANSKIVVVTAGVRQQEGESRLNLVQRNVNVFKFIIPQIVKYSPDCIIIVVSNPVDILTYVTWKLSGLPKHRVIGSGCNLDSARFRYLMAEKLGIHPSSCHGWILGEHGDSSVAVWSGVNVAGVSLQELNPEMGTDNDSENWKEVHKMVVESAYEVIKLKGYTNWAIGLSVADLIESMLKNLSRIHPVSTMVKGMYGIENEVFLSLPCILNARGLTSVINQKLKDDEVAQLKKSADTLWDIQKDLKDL

Mus musculus [3] = experiment: In vivo inhibition of LDH in human A673 cells xenografted athymic nude CrTac:NCr-Foxn1nu mouse assessed as reduction in tumor LDH activity at 50 mg/kg, iv after 6 hrs by UV-VIS spectrometric method relative to control; format: functional; how it was run: as §1
A673 = experiment: Cytotoxicity against human A673 cells assessed as reduction in cell viability after 48 hrs by CellTiter-Glo assay; format: functional, cell-based; settings: A673, 48 h
[4] = target: T1, L-lactate dehydrogenase A chain (Homo sapiens, UniProt P00338); experiment: Inhibition of LDHA in human MIA PaCa-2 cells assessed as decrease in lactate production incubated for 2 hrs by lactate oxidase-coupled fluorescence based assay; format: cell-based
[5] = target: T1, L-lactate dehydrogenase A chain; experiment: Inhibition of LDHA in human A673 cells assessed as decrease in lactate production incubated for 2 hrs by lactate oxidase-coupled fluorescence based assay; format: cell-based
[6] = In vivo inhibition of LDH in human A673 cells xenografted athymic nude CrTac:NCr-Foxn1nu mouse assessed as tumor residual LDH activity at 50 mg/kg, iv after 1 hr by UV-VIS spectrometric method relative to control; format: functional; how it was run: as §1
[7] = target: T1, L-lactate dehydrogenase A chain; experiment: Inhibition of recombinant human LDHA using sodium pyruvate as substrate preincubated for 5 mins followed by diaphorase/resazurin addition and measured after 20 mins by fluorescence based assay
Sus scrofa = organism: Sus scrofa; experiment: Inhibition of porcine heart MDH using malic acid as substrate preincubated for 10 mins followed by substrate addition and measured after 5 mins by resazurin based fluorescence based assay; settings: time 15.0 min
[8] = target: T1, L-lactate dehydrogenase A chain; experiment: Inhibition of GS[HiBiT]GS-tagged LDHA (unknown origin) expressed in HEK-293T cells measured after 1 hr by […]; format: cell-based
How it was run: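 HEK293T cells were transiently transfected for 24 h with CMV-driven LDHA carrying a C-terminal GS[HiBiT]GS tag, then reseeded at 2500 cells/well in DPBS with Ca/Mg and 1 g/L glucose. […] Cells were lysed with NP40, and 11S (100 nM final) plus furimazine was added.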

[9] = target: T1, L-lactate dehydrogenase A chain; experiment: Binding affinity to human His-tagged LDHA by SPR analysis
How it was run: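 SPR on a Mass-1 instrument gave K_D and k_off. Residence time τ was calculated as 1/k_off (s⁻¹).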

Row | inhibition [2] | IC50 [4] [nM] | IC50 [5] [nM] | IC50 [7] [nM] | inhibition (Sus scrofa) | IC50 [8] [nM] | Kd [9] [nM] | SMILES | IC50 (MIA PaCa-2) [nM] | inhibition (Mus musculus [1]) | inhibition (Mus musculus [3]) | IC50 (A673) [nM] | Activity [6] [%]
1 | Active | 434 | 403 | 201 | inactive | 183 |  | NS(=O)(=O)c1ccc(Cc2c(-c3cccc(C#Cc4ccc(C5CC5)s4)c3)nn(-c3nc(C(=O)O)cs3)c2CC2CC2)cc1F | 342 | Active | Active | 332 | <40
2 | Active | 424 | 487 | 202 | inactive | 178 | 0.123 | NS(=O)(=O)c1ccc(Cc2c(-c3ccc(F)c(C#CCC4CCCC4)c3)nn(-c3nc(C(=O)O)cs3)c2CC2CC2)cc1F | 848 |  |  | 939 | 
